Bioassay records: PubChem BioAssay, The Scripps Research Institute Molecular Screening Center
ARFGAP1 inh – inhibitors of rat ARFGAP1 GAP activity, primary screen, biochemical, fluorescence polarization, GDP tracer | ADP-ribosylation factor GTPase-activating protein 1 (Rattus norvegicus), Q62848 | Arfgap1-stimulated ARF1 GTP hydrolysis, GDP FP detection | inhibition, % at 16.5 µM | 360,000 tested, 0.26% active | AID 651572, 2012;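 active = inhibition above a per-plate limit, mean inhibition of low control wells plus 3 SD, cut at about 25% in these data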;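 also: 0% = DMSO wells with enzyme and 100% = wells lacking Arfgap1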
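material = rat Arfgap1 catalytic domain, aa 1-136 | also added = human ARF1(Δ1-17)-GTP substrate | compound dosing = one concentration, 16.5 µM, DMSO 1.26% | times = GTP hydrolysis reaction 2 h at 25 °C | measured by = FP, GDP Alexa 633 tracer displaced from anti-GDP antibody, 620/688 nm | evaluation = percent inhibition of Arfgap1-stimulated GTP hydrolysis | replication = single well per compound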
ASAP1 inh – inhibitors of human ASAP1 ArfGAP activity, primary screen, biochemical, fluorescence polarization | inhibition, % at 16.5 µM | 360,000 tested, 0.19% active | ASAP1-stimulated ARF1 GTP hydrolysis, GDP FP detection; in the data active = inhibition above about 25%;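 also: 0% = vehicle with enzyme and substrate and 100% = no enzyme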
GalR3 antag – GalR3 antagonists in HEK293 cells, primary screen, cell-based, fluorescence readout | Galanin receptor type 3 (Homo sapiens), O60755 | HEK293 GalR3-CNG cAMP membrane potential fluorescence; galR3 body fused to GalR1 C-terminus | inhibition, % at 3 µM | 360,000 tested, 0.44% active;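 active = inhibition above the screen-wide average plus 3 SD, cut at about 13% in these data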;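 also: forskolin and galanin both at EC90 stimulate the cells; cAMP rise reported by CNG channel membrane potential dye signal; 0% = forskolin plus galanin with DMSO and 100% = forskolin alone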
Rin1-Abl PPI inh – inhibitors of Rin1-Abl protein binding, primary screen, biochemical, TR-FRET | inhibition, % at 7.35 µM | 360,000 tested, 0.4% active | AID 588664, 2011; in the data active = inhibition above about 5%, passing the limit was not always enough
* hit, by the source's call; / = no result given. Rows were chosen to be rich in hits. Some 1.2% of all compounds tested hit in one or more screens of this group.

SMILES | ARFGAP1 inh | ASAP1 inh | GalR3 antag | Rin1-Abl PPI inh
CO[C@@H]1CN(C)C(=O)c2ccc(NC(=O)c3ccccc3F)cc2OC[C@@H](C)N(CC2CCOCC2)C[C@@H]1C | -4 | 0 | 6 | /
CCOC(=O)N1CCN(C(=O)CSCc2ccc(C)cc2)CC1 | -8 | -21 | -1 | 6.1*
Cc1c(NC(=O)COc2c(F)c(F)c(F)c(F)c2F)c(=O)n(-c2ccccc2)n1C | 27* | -7 | -3 | 3
C/C(=N\NC(=S)NCc1ccccc1)c1ccc(Cl)s1 | 7 | -5 | -1 | -3
COc1ccc(C2C(C(=O)c3cccs3)=C(O)C(=O)N2c2cccc(C)n2)cc1 (stereo not given) | 5 | 1 | 5 | 2
COc1ccc(CC2=CC(=O)c3ccccc3C2=O)cc1 | 4 | -1 | -12 | 6.8*
CC1(C)CC2(CC(c3ccccc3)Oc3cc(O)ccc32)NC(=S)N1 (stereo not given) | 6 | 1 | -1 | 0
CC(=O)C1=C(C)N(Cc2ccc(F)cc2)C(=S)NC1c1ccc(Br)cc1 (stereo not given) | -4 | -9 | -3 | /
CCOCCCNCC(O)c1ccccc1 (stereo not given) | 2 | -3 | -2 | 0
O=C(Nc1cccc(NC(=O)c2c(F)cccc2F)n1)c1c(F)cccc1F | 25* | 14 | -9 | 1
CCOc1ccc(C(=O)N(CN2CCCC2=O)c2ccccc2)cc1 | -4 | -3 | -4 | -2
CCC(=O)NC(c1cccs1)c1ccc2cccnc2c1O (stereo not given) | 6 | -8 | -3 | 9.8*
CCC(C)Nc1nc(-c2c[nH]c3ccccc23)cs1 (stereo not given) | 32* | 22 | -9 | 1
COc1ccc(/C=C2\SC(=O)N(CCNC(=O)C3CSC4(C)CCC(=O)N34)C2=O)cc1 (stereo not given) | -3 | 17 | 2 | 1
O=C(Nc1ccn(C2CC(OC(=O)c3ccccc3)C(CO)O2)c(=O)n1)c1ccccc1 (stereo not given) | 4 | -14 | -3 | 9.1*
Nc1ncnc2c1ncn2[C@H]1C[C@H](O)[C@@H](CO)O1 | / | -8 | -1 | -3
CCOc1cc(/C=C2\SC(=N)N(c3nonc3N)C2=O)ccc1OCC(N)=O | 6 | -8 | 8 | 2
COc1ccc(NC(=O)N(C)C[C@H]2OCc3cn(nn3)CCCC(=O)N([C@H](C)CO)C[C@@H]2C)cc1 | 1 | -7 | -5 | /
O=C(NCCCN1CCCC1)C1CCC(=O)N1C1CCCCC1 (stereo not given) | 5 | 7 | -2 | 4
CC(C)[C@H](NC(=O)CC1CCCC1)C(=O)N1CCC[C@H]1C(=O)NCc1ccccc1 | 16 | 4 | -7 | /
COC(=O)c1cc2c(c3c4ccccc4n(S(=O)(=O)c4ccc(OC)cc4)c13)C(=O)N(Cc1ccc(N(C)C)cc1)C2 | -15 | -2 | -1 | /
O=S(=O)(Nc1cc(Sc2ncn[nH]2)c(O)c2ccccc12)c1ccccc1 | 5 | 25* | -9 | 7
COc1cc2c(cc1OC)-c1cc(NC3CC3)nc(=O)n1CC2 | 8 | -9 | 2 | -2
O=C(NCC(c1ccco1)N1CCCC1)c1ccc(Cl)c(S(=O)(=O)N2CCc3ccccc32)c1 (stereo not given) | -3 | -7 | 87* | 1
COC(=O)C1=C(C)N(Cc2ccc(C(F)(F)F)cc2)C(=NCc2ccccc2C(F)(F)F)NC1c1ccc(Cl)cc1 (stereo not given) | 10 | 1 | -5 | /
SMILES | ARFGAP1 inh | ASAP1 inh | GalR3 antag | Rin1-Abl PPI inh
O=C(O)c1ccc(N/N=C/c2ccc(-c3ccc(Br)cc3)o2)cc1 | -3 | -15 | 0 | 12*
COc1ccc2nc(NC(=O)CN(c3ccc(C)cc3)S(=O)(=O)c3c(C)nn(C)c3C)sc2c1 | 28* | 7 | -4 | -3
O=C(NCc1ccncc1)C1Cc2c(-c3ccc(Cl)cc3)ccnc2O1 (stereo not given) | -8 | 0 | -1 | -2
COC(=O)c1cc2c(c3c4cc(C)ccc4n(S(=O)(=O)c4ccc(C)cc4)c13)C(=O)N(Cc1ccc(C(F)(F)F)cc1)C2 | -23 | 1 | -6 | /
COc1ccc(CN2CCN(c3cccc(C)c3C)CC2)cc1OC | 34* | 1 | -3 | 1
O=C1CCCc2oc3c(cc(NS(=O)(=O)c4ccc5c6c(cccc46)C(=O)N5)c4ccccc43)c21 | 11 | 18 | 41* | -2
O=C(C1=COCCO1)N1CCN(c2nc3ccc([N+](=O)[O-])cc3s2)CC1 | 10 | 28* | -3 | 2
O=C(OCC(=O)c1ccc(Cl)cc1Cl)c1ccc2c(c1)C(=O)N(c1cccc3ncccc13)C2=O | -3 | 114* | -6 | 0
CCCCCc1c(C)nc(Nc2ccc(F)cc2)[nH]c1=O | 18 | -12 | -4 | 0
COC[C@@H](O)[C@H]1OCc2cc(OC)ccc2[C@@H]1/C=C/c1ccccc1 | 2 | 0 | -6 | /
CCN=C1NC(c2ccc(C(F)(F)F)cc2)C(C(=O)OC)=C(C)N1Cc1ccccc1C(F)(F)F (stereo not given) | 8 | -2 | -1 | /
CCOc1ccc(OCc2ccc(C(=O)NN=Cc3ccc[nH]3)cc2)cc1 | -6 | -3 | 56* | 4
C#CCOCCOCCOCCNc1nc(N2CCN(C(=O)CCCCCCCCCCNC(=O)[C@H](CCCCN)n3cc(CCO)nn3)CC2)nc(N2CCN(C(=O)CCCCCCCCCCNC(=O)[C@H](CCCN=C(N)N)n3cc(C[C@@H](C)CC)nn3)CC2)n1 | / | / | / | 22*
COc1cc2c(cc1OC)/C(=C/C(=O)c1ccc(F)cc1)NCC2 | 12 | 8 | 15* | -1
COc1ccccc1C(=O)Nc1nc(-c2ccc(S(=O)(=O)N3CCOCC3)cc2)cs1 | 7 | -14 | 94* | -5
C[C@@H]1C=CCCO[C@]12C(=O)Nc1ccccc12 | -1 | 1 | -7 | /
COc1ccc(Cl)c(Cn2c(NCc3ccco3)nc3c2c(=O)n(C)c(=O)n3C)c1 | -1 | 15 | 8 | 11*
COc1ccc(-c2ccc3c(=O)cc(-c4ccsc4)oc3c2)cn1 | 36* | 26* | -3 | 2
O=C1C=C(O)c2c(O)cc(O)c(O)c2C1=O | -21 | -9 | -5 | 58*
CCOC(=O)CCCCCC(=O)Nc1ccc2c(c1)C(=O)N([C@H](C)CO)C[C@@H](C)[C@@H](CN(C)S(=O)(=O)c1ccc(C)cc1)OCCCC[C@H](C)O2 | 1 | -2 | -2 | /
Cc1ccc(C)n1Cc1ccc(C(=O)O)cc1 | / | / | / | 15*
Cc1onc(-c2ccccc2Cl)c1C(=O)Nc1ccccc1 | 16 | -8 | 0 | 1
O=C1CSC(=S)N1/N=C/c1ccc(O)c(O)c1O | / | / | / | 30*
CCOC(=O)c1ccccc1NC(=O)c1cc(S(=O)(=O)N2CCOCC2)ccc1F | 11 | -9 | 13* | 1
COc1ccc(C(=O)C(=O)N2CCN(C(=O)c3ccccc3C(F)(F)F)CC2)cc1OC | 1 | 1 | 2 | /
O=C(Nc1ccc(Br)cc1)c1ccc(F)c(S(=O)(=O)NCc2cccs2)c1 | 9 | 12 | 109* | -5
Cc1c(C(=O)N/N=C/c2ccccc2)sc(=S)n1C | 26* | -1 | 2 | -1
CCOCCCNC(=O)c1cc(-c2cccnc2)nc2ccc(S(=O)(=O)N3CCC(C)CC3)cc12 | / | / | / | 5
